Source: PubChem BioAssay
The full list was thinned out, with hits kept by preference.
Lung fibro prol = blocks proliferation of human lung fibroblasts; AID 719; hit rate 1.1% among 85,000; viability, % at 10 µM; LL 47 human lung fibroblast viability, ATP luminescence; active compounds read low;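 active = viability at or below 50% in the single dose screen; inactive = viability above 50%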;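 also: compound exposure lasted 72 h before the ATP readout; 100% = median luminescence of untreated cell-only wells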
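Times – overnight cell rest, 72 h compound treatment at 37 °C · Test system – human lung fibroblast line LL 47, low passage · Amount – 1,150 cells in each well · Controls – cell-only wells, no compound · Doses – 0.1% DMSO in all compound wells · Measured by – CellTiter-Glo luminescence · Buffer or medium – IMEM plus 15% FBS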
HCT116 PTEN-null = growth suppressors of cells with PTEN tumor suppressor deletion. HCT116 PTEN-null viability, CellTiter-Glo, 60 h; active compounds read low. viability, % at 10 µM. hit rate 1.2% among 140,000. AID 827;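 active = viability at or below a set limit, 4 SD under the median of all tested compounds, cut at about 3.7% in these data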;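 also: PTEN knockout HCT116 line with beta catenin targeted HCT116 as companion control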
HCT116 bCat-KO = beta-catenin-lacking colon tumor cell growth suppression; HCT116 beta-catenin knockout viability, CellTiter-Glo, 60 h; active compounds read low; viability, % at 10 µM; hit rate 1.5% among 140,000; AID 818;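 active = viability at or under a set limit, the compound median less 4 SD, cut at about 6% in these data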;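 also: 0% = Hyamine 1622 control at 20 µM and 100% = untreated cell control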
HUVEC inhibit = inhibitors of human endothelial cell proliferation. viability, % at 10 µM (by protocol). AID 648. HUVEC proliferation, CellTiter-Glo luminescence, 72 h; active compounds read low. hit rate 1.1% among 86,000;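 active = viability at or below 30%; inactive = viability above 30%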;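 also: 100% = median luminescence of DMSO-only cell control wells on each plate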
H69AR inhibit = blocks growth of human H69AR lung tumor cells | viability, % at 10 µM | hit rate 6% among 85,000 | H69AR lung tumor viability, ATP luminescence, 72 h; active compounds read low;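 active = viability at or below 40%; inactive = viability above 40%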;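 also: multidrug resistant small cell line overexpressing MRP-1 efflux transporter; 100% = mean luminescence of untreated control wells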
* marks the source's active call; other numbers are inactive results; . = no result given.

SMILES | Lung fibro prol | HCT116 PTEN-null | HCT116 bCat-KO | HUVEC inhibit | H69AR inhibit
CCOC(=O)c1c(C)c(C(=O)Nc2cc(OC)ccc2OC)c(C)n1CC | 58 | 31 | 30 | 55 | 95
COc1ccc(S(=O)(=O)Cc2ccccc2)cc1N | 95 | 93 | 91 | 91 | 37*
Cc1ccc(NC(=O)CSc2nnc(-c3cccnc3)n2-c2ccc(C)cc2)cc1 | 98 | 89 | 91 | 79 | 27*
Cc1noc(C)c1CSc1cc(C)c2ccccc2n1 | 90 | 80 | 92 | 97 | 22*
CCCn1c(CCC(=O)Nc2ccccc2Cc2ccccc2)nc2cc(S(=O)(=O)N3CCOCC3)ccc21 | 90 | 70 | 63 | 107 | 39*
COCCN(C(=O)Cc1cccs1)C(C(=O)NCc1ccc(OC)cc1)c1ccc(C)cc1 (stereo unspecified) | . | 77 | 72 | . | .
COc1ccccc1N1CCN(CC(=O)Nc2cc(F)ccc2C)CC1 | 99 | 105 | 95 | 106 | 75
O=C1C=CC(O)(c2cc(=O)c3c(O)cc(O)cc3o2)C=C1 | . | 1.3* | 1.1* | . | .
CC(C)(C)NC(=O)CSc1nc2ccc(NC(=O)CSc3nnc(N)s3)cc2s1 | . | 74 | 71 | . | .
COc1cccc(C(c2nnnn2Cc2ccccc2)N2CCN(C3CCCC3)CC2)c1OC (stereo unspecified) | 102 | 72 | 67 | 87 | 20*
COc1ccc(Cn2c(-c3ccco3)nc3oc4cc(OC)ccc4c(=O)c3c2=O)cc1 | 98 | 33 | 45 | 73 | 20*
COc1ccc(/C=C/C(=O)c2cc(F)ccc2OC(=O)c2ccccc2C)cc1OC | . | 2.1* | 2.2* | . | .
Cc1cc(C)n(-c2ccc(C(=O)OCC(=O)Nc3ccc(Cl)cc3[N+](=O)[O-])cc2)n1 | . | 81 | 95 | . | .
COc1cccc(/C=C2\C(=O)C(=O)c3ccccc32)c1 | 77 | 100 | 92 | 72 | 5.3*
COc1ccc(-c2nc3c(c(=O)n(C)c(=O)n3C)n2CC2CC(c3ccccc3)=NO2)cc1OC (stereo unspecified) | 103 | . | . | 75 | 6.3*
Nc1c(C(=O)NCc2ccc3c(c2)OCO3)c2nc3ccccc3nc2n1CCCN1CCOCC1 | 62 | 1.4* | 1.4* | 20* | 1.1*
CCCc1[nH]n(-c2ccc(F)cc2)c(=O)c1C=Nc1ccc(C)cc1 | . | 84 | 104 | . | .
Cc1ccc(N=c2ssnc2Cl)cc1 | 97 | 88 | 97 | 101 | 2.4*
Cc1cccc(-c2cc3nc4c(c(NCc5ccco5)n3n2)CCCC4)c1 | . | 64 | 69 | . | .
O=C(CCN1C(=O)c2ccccc2C1=O)Nc1sc2c(c1C(=O)NCc1ccco1)CCCC2 | 104 | 101 | 107 | 81 | 58
COC(=O)C/C(C)=N/Nc1ccc(S(=O)(=O)N2CCCC2)cc1[N+](=O)[O-] | . | 97 | 110 | . | .
Cc1cc(C)n(-c2nc3ccccc3c(=O)n2OCC(=O)N(C)C)n1 | 97 | 87 | 100 | 92 | 95
O=C(Nc1ccc(CN2CCOCC2)cc1)c1ccc(-c2cc(Cl)ccc2Cl)o1 | 93 | 30 | 27 | 40 | 21*
O=Cc1c(Sc2ccccc2)nc2ccccn2c1=O | 64 | 60 | 46 | 69 | 2.6*
CCCS(=O)(=O)c1c(S(=O)(=O)CCC)c2c(C)cccn2c1C(=O)OC | 96 | 87 | 90 | 90 | 52
SMILES | Lung fibro prol | HCT116 PTEN-null | HCT116 bCat-KO | HUVEC inhibit | H69AR inhibit
Cc1ccc(NC(=O)NC2CCN(CC(=O)Nc3nccs3)CC2)cc1 | 100 | 112 | 103 | 98 | 75
C[C@]12CC[C@@H]3c4ccc(O)cc4CC[C@H]3[C@@H]1CCC2=O | 93 | 75 | 78 | 78 | 81
COCCCNC(=O)c1ccc2c(=O)n(Cc3ccc4c(c3)OCO4)c(=S)[nH]c2c1 | 113 | 79 | 83 | 22* | 58
COc1ccc(C(C(=O)NC2CCCCC2)N(C(=O)CCl)c2ccc(C)cc2)cc1 (stereo unspecified) | . | 2.2* | 5.0* | . | .
COc1ccc(Br)cc1CNc1ccc(O)cc1 | 100 | 66 | 83 | 88 | 36*
Cc1cc(C)c2cc(CN(CCN3CCCC3)C(=O)Nc3ccc(F)cc3)c(=O)[nH]c2c1 | 94 | 39 | 25 | 55 | 75
CC(=O)Nc1ccc(S(=O)(=O)NNC(=O)c2cc3c4ccccc4n(C)c3s2)cc1 | . | 87 | 94 | . | .
COc1ccc(-c2cc(C(=O)N3CCN(c4ccccn4)CC3)c3ccccc3n2)cc1 | 93 | 30 | 38 | 59 | 16*
Cc1ccc(C(=O)/C=C/Nc2cccc([N+](=O)[O-])c2)o1 | . | 80 | 80 | . | .
O=C(NCCc1ccccc1)c1c(O)c2cccc3c2n(c1=O)CC3 | 99 | 94 | 88 | 103 | 67
CC(Oc1ccc(Br)cc1)C(=O)Nn1c(=S)[nH]c2ncccc2c1=O (stereo unspecified) | . | 89 | 87 | . | .
CCOC(=O)C/C(C)=N/NC(=O)C1CC1(c1ccccc1)c1ccccc1 (stereo unspecified) | . | 87 | 82 | . | .
Cc1cccc(Oc2nc(CN3CCOCC3)nc3sc4c(c23)CCCC4)c1 | . | 63 | 68 | . | .
O=c1cc(Nc2ccc3c(c2)OCCO3)[nH]c(=O)n1C1CCCCC1 | 64 | 23 | 28 | 57 | 18*
CCOC(=O)C1=c2/c(=C/c3ccccc3OC)c(N)c(C#N)n2C(=O)C(c2ccccc2OC)S1 (stereo unspecified) | 55 | . | 20 | 27* | 3.4*
Cc1ccc(CS/C(Nc2ccccc2C)=C(\C#N)C(N)=O)c(C)c1 | . | 70 | 74 | . | .
COc1ccc(C(=O)/C=C2/c3ccccc3CC(C)(C)N2C)cc1OC | . | 92 | 77 | . | .
O=C(/C=C\c1cccs1)c1c(O)ccc2ccc(=O)oc12 | . | 66 | 72 | . | .
Cc1ccc(NC(=O)NCCCc2ccccc2)cc1 | . | 90 | 104 | . | .
CCOC(=O)CSC1=C(C#N)C(=O)NC(c2ccc(OC)c(OC)c2)S1 (stereo unspecified) | 77 | 99 | 98 | 73 | 6.6*
O=C(c1ccccc1Sc1c(Cl)cccc1[N+](=O)[O-])N1CCOCC1 | . | 94 | 92 | . | .
Cn1cccc1C(C(=O)NC1CCCCC1)N(C(=O)Cc1cccs1)c1ccc2c(c1)OCO2 (stereo unspecified) | 81 | 101 | 100 | 85 | 28*
O=C(NCc1ccco1)C1CCN(C(=O)c2cc3sccc3n2Cc2ccc(Cl)cc2)CC1 | 89 | 5 | 5.7* | 88 | 65
O=C(COC(=O)c1nc(-c2ccccc2)n(-c2cccc(C(F)(F)F)c2)n1)NCc1cccs1 | . | 103 | 99 | . | .
CC(C)(C)c1cccc(/C=N/O)c1O | 102 | . | 83 | 107 | 104
SMILES | Lung fibro prol | HCT116 PTEN-null | HCT116 bCat-KO | HUVEC inhibit | H69AR inhibit
C1CCC(C(CC2CCCCN2)C2CCCCC2)CC1 (stereo unspecified) | 1.8* | 2.2* | 1.5* | 1.6* | 1.3*
Cc1ccc2oc(=O)c3cnn(CC(=O)N(CCC(C)C)Cc4ccco4)c3c2c1 | 97 | 90 | 94 | 71 | 38*
COc1ccc(C2=Nn3c(nnc3-c3ccccc3)SC2)cc1OC | 94 | 94 | 87 | 91 | 84
Cc1nn(-c2ccccc2)c2c1C(c1ccc(O)c(O)c1)N1C(=N2)C(Nc2ccccc2)=Nc2ccccc21 (stereo unspecified) | 39* | 1.2* | 1.1* | 13* | 21*
Cc1ccc(SCC(=O)NC(=O)NCc2ccco2)cc1C | . | 87 | 104 | . | .
Cc1ccc2nc(SCC(=O)Nc3ccccc3N3CCOCC3)c(C#N)cc2c1 | 95 | 58 | 57 | 44 | 24*
